About 460 (18%) of roughly 2,500 compounds were called active. The list is a sample of the results. A number with no mark means an inactive call.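 The calls were made as follows: active = mean activation above a cutoff of low control average plus 3 SD from the earlier screen (cut at about 12% in these data); inactive = the rest.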
Assay: IANBD-channel fluorescence artefacts in buffer – biochemical, artefact control for cardiac RTF calcium sensitizer project, confirmation (AID 504382)
Conditions: IANBD fluorescence interference counterscreen, EC20 Ca2+, at 7.2 µM, stronger effect = higher value, scaled: EC20 calcium 0, EC100 calcium 100
Summary of the method: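 Technique: fluorescence, 480/540 nm / Medium: MOPS-based buffer with KCl, MgCl2, EGTA, NTA, DTT, pH 7.2 / Probe or stimulus: calcium at EC20 level, 0.472 mM final / Repeats: triplicate wells per compound / Times: 15 min compound exposure at 25 °C / Measure: compound fluorescence interference relative to control well signal range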

Row | Structure (SMILES) | fluorescence artifact activation
1 | CC(=O)Nc1ccc(NC(=O)C(C)OC(=O)/C(C#N)=C/c2ccc(N(C)C)cc2)cc1 (centres undefined) | 2.64%
2 | CC[n+]1ccc(/C=C/c2c[nH]c3ccccc23)cc1 | 59.8% (active)
3 | CC(C)c1nnc(N2C(=O)C(O)=C(C(=O)c3cccs3)C2c2ccccc2)s1 (centres undefined) | 0.07%
4 | Cc1cc(N2C(=O)C(O)=C(C(=O)c3cccs3)C2c2ccc(F)cc2)no1 (centres undefined) | 7.29%
5 | COc1ccc(CC/C(C)=N\NC(N)=O)cc1 | 1.07%
6 | CCOC(=O)c1cc2c(=O)n3ccccc3nc2n(CCOC)c1=NC(=O)c1c(-c2c(F)cccc2Cl)noc1C | 0.12%
7 | O=C(c1cc(-c2cccs2)nn1-c1ccccc1)N1CCN(S(=O)(=O)c2ccccc2)CC1 | 2.28%
8 | Cc1ccc(NC(=O)CN(C)C(=O)COC(=O)COc2ccc(C#N)cc2)cc1 | 0.42%
9 | Cn1cccc1/C=C1/SC(=S)N(CC(=O)O)C1=O | 52.3% (active)
10 | COc1cc(OC)cc(-c2c(-c3cccs3)c3cc(-c4ccc(SC)cc4)ccc3n2C)c1 | 5.67%
11 | COc1cc(C(=O)Oc2ccccc2/C=N/NC(=O)c2ccc(Cl)cc2)cc(OC)c1OC | 11.5%
12 | COC(=O)c1ccc(S(=O)(=O)N(CCO)Cc2ccccc2)n1C | -0.01%
13 | CCOC(=O)C1=C(C)N(CCCCCC(=O)O)C(=O)NC1c1ccccc1Cl (centres undefined) | 0.06%
14 | CCc1ccc(-n2c(O)c(C=NCCN(CC)CC)c(=O)[nH]c2=O)cc1 | 2.92%
15 | Cc1cc(N2CCN(c3nc(-c4ccc([N+](=O)[O-])cc4)cs3)CC2)c2ccccc2n1 | 3.28%
16 | Nc1ccc2c3c(cccc13)C(=O)N(c1ccccc1)C2=O | 0.18%
17 | O=c1c(-c2ccc(O)cc2O)coc2cc(O)cc(O)c12 | 0.09%
18 | Cc1nnc(NC(=O)CSc2ncnc3c2cnn3-c2ccccc2C)s1 | 2.39%
19 | CCOc1ccc(N=C2NC(=O)S/C2=C\c2ccc(N(C)C)cc2)cc1 | 1920% (active)
20 | Nc1ccc2nc3c(=O)[nH]c(=S)[nH]c3nc2c1 | 6.07%

Row | Structure (SMILES) | fluorescence artifact activation
21 | CCOc1cc2c(cc1/C=C/c1noc(C)c1[N+](=O)[O-])OC(C)C2 (centres undefined) | 145% (active)
22 | CCOC(=O)c1c(-c2ccccc2)csc1NC(=O)/C(C#N)=C/c1ccc(O)c(OC)c1 | 6.3%
23 | Cc1cc(Cn2nc(C(=O)NCC3CC3)cc2-c2ccccc2)on1 | 0.04%
24 | COc1ccc(OC)c(NC(=S)Nc2ccccc2)c1 | -0.01%
25 | COc1ccc(-c2c(C#N)c(N)nc3sc(C(=O)c4ccccc4)c(N)c23)cc1 | 0.01%
26 | COc1ccc(C(=O)/C=C/c2cn(CC(O)CN3CCOCC3)c3ccccc23)cc1 (centres undefined) | 6.56%
27 | O=C1C(=Cc2ccco2)CCCC1=Cc1ccco1 | 6.25%
28 | O=C1Nc2ccccc2/C1=C/c1cnc(-c2ccccc2)[nH]1 | 36.5% (active)
29 | Cc1ccc(-c2nc3sc(C#N)c(N)n3c(=O)c2C#N)cc1 | 0.13%
30 | Nc1nc(NCc2ccco2)nc(N2CCCCCC2)c1[N+](=O)[O-] | 1.86%
31 | COc1ccccc1/C=C/C=C1\Oc2c(ccc(O)c2CN2CCN(CCO)CC2)C1=O | 11.9% (active)
32 | O=C(O)CN1C(=O)/C(=C/c2ccc(SCc3ccccc3)o2)SC1=S | 11.5%
33 | N#CC(C(=O)NCc1ccccc1)c1nc2ccccc2nc1N1CCCC1 (centres undefined) | -0.08%
34 | CN1CC=C2C(C#N)=C(N)C(C#N)(C#N)C(CCc3ccccc3)C2C1 (centres undefined) | 12.7% (active)
35 | Cc1ccccc1-c1noc(-c2cccs2)n1 | 5.07%
36 | Cc1nn(Cc2c(F)c(F)c(F)c(F)c2F)c(C)c1NC(=O)c1nn(C)c(C)c1Br | 0.14%
37 | CCCCCCCC(=O)Nc1ccc(S(=O)(=O)Nc2nccs2)cc1 | 12.5% (active)
38 | CN(Cc1ccccc1)C(=O)c1cccc(N2C(=O)NC3CC2(C)Oc2ccccc23)c1 (centres undefined) | 14.2% (active)
39 | O=C(c1ccccc1)c1ccncc1 | 0.03%
40 | O=C(NCCc1ccccc1)c1ccc(Cl)nc1 | 5.54%

Row | Structure (SMILES) | fluorescence artifact activation
41 | CN1CCC/C1=C1/C(=O)N(c2ccccc2)N=C1NC(=O)Nc1cccc(Cl)c1 | 0.05%
42 | N#Cc1ccc(S(=O)(=O)NC2CCCCNC2=O)cc1 (centres undefined) | 26.9% (active)
43 | Cc1cc(O)c(CN(C)C)c2c1C(=O)/C(=C/c1ccco1)O2 | 0%
44 | COc1cc(/C=C/C(=O)/C=C(O)/C=C/c2ccc(O)c(OC)c2)ccc1O | 110% (active)
45 | O=C(Nc1ccccc1C(=O)N/N=C/c1ccco1)c1ccc(F)cc1 | 1.44%
46 | CN(Cc1ccccc1)C(=O)c1ccc(NC(=O)Cc2ccc(NC(=O)C3CCCN(S(=O)(=O)c4cccc([N+](=O)[O-])c4)C3)cc2)cc1 (centres undefined) | 0.65%
47 | CCn1cc([N+](=O)[O-])c(C(=O)Nc2ccn(Cc3ccccc3)n2)n1 | 1.63%
48 | CN(C)c1ccc(/C=N/NC(=O)c2cnc3ccccc3c2)cc1 | 0.02%
49 | CCS(=O)(=O)N1Cc2ccccc2CC1C(=O)Nc1ccc(OC)cc1OC (centres undefined) | 0.07%
50 | CCOC(=O)C(C)Sc1nnc(Cc2cc(=O)[nH]c(=O)[nH]2)n1-c1ccc(Cl)cc1 (centres undefined) | 0.21%
51 | CN1C(=O)/C(=C/C=C2\SCCN2C)OC1=S | 1.7%
52 | CCCOc1ccc(C2C(C(=O)c3ccc(C)o3)=C(O)C(=O)N2CCCn2ccnc2)cc1 (centres undefined) | 20.7% (active)
53 | O=C(CSc1ccc(Cl)cc1)Nc1nnc(-c2cccc([N+](=O)[O-])c2)s1 | 0.01%
54 | O=C(C1=NN(c2ccccc2)C2C(=O)N(c3cccc(Cl)c3)C(=O)C12)c1ccccc1 (centres undefined) | 9.7%
55 | Oc1[nH]c2ccccc2c1N=Nc1cccc(Cl)c1 | 0.77%
56 | COC(=O)CCC(=O)OC1(C)C(=O)C2=CN(Cc3ccc(OC)cc3)C(c3ccc(OC)cc3)=CC2=C(Br)C1=O (centres undefined) | -0.01%
57 | Cn1c(=O)c2cc(NCc3ccccc3)nnc2n(C)c1=O | 0.34%
58 | CS(=O)(=O)Nc1ccc(C2=NN(C(=O)CCCC(=O)O)C(c3cccs3)C2)cc1 (centres undefined) | 16.5% (active)
59 | CCN(CC)c1ccc(-c2sc(Nc3ccccc3)n[n+]2-c2ccc(F)cc2)cc1 | 3.87%

— PubChem BioAssay AID504382 (The Scripps Research Institute Molecular Screening Center, 2011)
